# Reference: ChEMBL document CHEMBL5724801, “EUbOPEN Chemogenomics Library - Multiplex” (2024)
# Where “and” joins values, the source holds several entries; their conditions need not be identical. Equal entries are not always repeated.
# Test system: HEK-293T
# Experiment: Multiplex assay against HEK293T
# Assay type: toxicity, cell-based
# Conditions: human
# How it was run: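 Live cells were stained at seeding with Hoechst33342, BioTracker Green Microtubule Cytoskeleton Dye, MitoTracker Red and Annexin V Alexa Fluor 680. Following compound addition, they were imaged on a CQ1 microscope at 37°C and 5% CO2 and gated by CellPathfinder machine learning into Hoechst high-intensity objects or normal cells, with normal cells split into healthy, pyknosed or fragmented nuclei and pyknosed cells into mitotic or apoptotic. Tubulin, mitochondrial-mass and membrane-permeability phenotypes are per cents of healthy-nucleus cells.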
# [1] = 12 h, 1 µM, compound concentration 1 uM
# [2] = 12 h, 10 µM, compound concentration 10 uM
# [3] = 24 h, 1 µM, compound concentration 1 uM
# [4] = 24 h, 10 µM, compound concentration 10 uM
# [5] = 48 h, 1 µM, compound concentration 1 uM
# [6] = 48 h, 10 µM, compound concentration 10 uM
structure (smiles),measurement,setting,value
Cc1sc2c(c1C)C(c1ccc(Cl)cc1)=N[C@H](CC(=O)OC(C)(C)C)c1nnc(C)n1-2,Population Apoptotic (%),[1],40% and 44%
same,Population Fragmented Nuclei (%),[1],8% and 6%
same,Population Healthy Nuclei (%),[1],80% and 76%
same,Population Hoechst High Intensity Objects (%),[1],8% and 9%
same,Population Membrane Permeable-Phenotype (%),[1],0%
same,Population Mitochondria Different-Phenotype (%),[1],49% and 65%
same,Population Mitotic Cells (%),[1],60% and 55%
same,Population Normal (%),[1],91% and 90%
same,Population Pyknosed Nuclei (%),[1],10% and 17%
same,Population Tubulin-Different-Phenotype (%),[1],32% and 26%
same,Total Cell Count,[1],478 and 333
same,Population Apoptotic (%),[2],41% and 66%
same,Population Fragmented Nuclei (%),[2],7% and 5%
same,Population Healthy Nuclei (%),[2],76% and 72%
same,Population Hoechst High Intensity Objects (%),[2],7% and 10%
same,Population Membrane Permeable-Phenotype (%),[2],0%
same,Population Mitochondria Different-Phenotype (%),[2],74% and 90%
same,Population Mitotic Cells (%),[2],58% and 33%
same,Population Normal (%),[2],92% and 89%
same,Population Pyknosed Nuclei (%),[2],15% and 21%
same,Population Tubulin-Different-Phenotype (%),[2],67% and 70%
same,Total Cell Count,[2],395 and 303
same,Population Apoptotic (%),[3],32%
same,Population Fragmented Nuclei (%),[3],10%
same,Population Healthy Nuclei (%),[3],76% and 82%
same,Population Hoechst High Intensity Objects (%),[3],5% and 6%
same,Population Membrane Permeable-Phenotype (%),[3],0%
same,Population Mitochondria Different-Phenotype (%),[3],29% and 43%
same,Population Mitotic Cells (%),[3],68% and 67%
same,Population Normal (%),[3],94% and 93%
same,Population Pyknosed Nuclei (%),[3],13% and 6%
same,Population Tubulin-Different-Phenotype (%),[3],19% and 11%
same,Total Cell Count,[3],609 and 479
same,Population Apoptotic (%),[4],41% and 49%
same,Population Fragmented Nuclei (%),[4],8% and 3%
same,Population Healthy Nuclei (%),[4],68% and 76%
same,Population Hoechst High Intensity Objects (%),[4],4% and 6%
same,Population Membrane Permeable-Phenotype (%),[4],0% and 1%
same,Population Mitochondria Different-Phenotype (%),[4],64% and 76%
same,Population Mitotic Cells (%),[4],58% and 50%
same,Population Normal (%),[4],95% and 93%
same,Population Pyknosed Nuclei (%),[4],23% and 19%
same,Population Tubulin-Different-Phenotype (%),[4],46% and 47%
same,Total Cell Count,[4],468 and 378
same,Population Apoptotic (%),[5],18% and 30%
same,Population Fragmented Nuclei (%),[5],11% and 14%
same,Population Healthy Nuclei (%),[5],80% and 79%
same,Population Hoechst High Intensity Objects (%),[5],3% and 4%
same,Population Membrane Permeable-Phenotype (%),[5],1% and 0%
same,Population Mitochondria Different-Phenotype (%),[5],16% and 21%
same,Population Mitotic Cells (%),[5],81% and 69%
same,Population Normal (%),[5],96% and 95%
same,Population Pyknosed Nuclei (%),[5],7% and 5%
same,Population Tubulin-Different-Phenotype (%),[5],10% and 12%
same,Total Cell Count,[5],1012 and 685
same,Population Apoptotic (%),[6],31% and 55%
same,Population Fragmented Nuclei (%),[6],9% and 8%
same,Population Healthy Nuclei (%),[6],73% and 76%
same,Population Hoechst High Intensity Objects (%),[6],3% and 5%
same,Population Membrane Permeable-Phenotype (%),[6],0%
same,Population Mitochondria Different-Phenotype (%),[6],47% and 66%
same,Population Mitotic Cells (%),[6],68% and 44%
same,Population Normal (%),[6],96% and 94%
same,Population Pyknosed Nuclei (%),[6],16% and 15%
same,Population Tubulin-Different-Phenotype (%),[6],19% and 28%
same,Total Cell Count,[6],641 and 525
CC(C)(O)C(=O)N1CCN(c2ccc(C(F)(F)F)c(C3=C(c4c[nH]c5ccccc45)C(=O)NC3=O)c2)CC1,Population Apoptotic (%),[1],33% and 46%
same,Population Fragmented Nuclei (%),[1],4% and 5%
same,Population Healthy Nuclei (%),[1],78% and 76%
same,Population Hoechst High Intensity Objects (%),[1],8% and 7%
same,Population Membrane Permeable-Phenotype (%),[1],0%
same,Population Mitochondria Different-Phenotype (%),[1],43% and 58%
same,Population Mitotic Cells (%),[1],66% and 53%
same,Population Normal (%),[1],91% and 92%
same,Population Pyknosed Nuclei (%),[1],16% and 17%
same,Population Tubulin-Different-Phenotype (%),[1],28% and 30%
same,Total Cell Count,[1],381 and 293
same,Population Apoptotic (%),[2],51% and 72%
same,Population Fragmented Nuclei (%),[2],4% and 3%
same,Population Healthy Nuclei (%),[2],74% and 75%
same,Population Hoechst High Intensity Objects (%),[2],10% and 7%
same,Population Membrane Permeable-Phenotype (%),[2],0%
same,Population Mitochondria Different-Phenotype (%),[2],61% and 90%
same,Population Mitotic Cells (%),[2],48% and 27%
same,Population Normal (%),[2],89% and 92%
same,Population Pyknosed Nuclei (%),[2],20% and 21%
same,Population Tubulin-Different-Phenotype (%),[2],62% and 63%
same,Total Cell Count,[2],338 and 203
same,Population Apoptotic (%),[3],33% and 29%
same,Population Fragmented Nuclei (%),[3],8% and 5%
same,Population Healthy Nuclei (%),[3],74% and 79%
same,Population Hoechst High Intensity Objects (%),[3],5%
same,Population Membrane Permeable-Phenotype (%),[3],0%
same,Population Mitochondria Different-Phenotype (%),[3],32% and 48%
same,Population Mitotic Cells (%),[3],66% and 70%
same,Population Normal (%),[3],94%
same,Population Pyknosed Nuclei (%),[3],17% and 14%
same,Population Tubulin-Different-Phenotype (%),[3],19%
same,Total Cell Count,[3],469 and 335
same,Population Apoptotic (%),[4],45% and 66%
same,Population Fragmented Nuclei (%),[4],6% and 2%
same,Population Healthy Nuclei (%),[4],71%
same,Population Hoechst High Intensity Objects (%),[4],4% and 7%
same,Population Membrane Permeable-Phenotype (%),[4],1% and 0%
same,Population Mitochondria Different-Phenotype (%),[4],48% and 84%
same,Population Mitotic Cells (%),[4],54% and 34%
same,Population Normal (%),[4],95% and 92%
same,Population Pyknosed Nuclei (%),[4],22% and 25%
same,Population Tubulin-Different-Phenotype (%),[4],43% and 60%
same,Total Cell Count,[4],387 and 212
same,Population Apoptotic (%),[5],25% and 27%
same,Population Fragmented Nuclei (%),[5],9% and 10%
same,Population Healthy Nuclei (%),[5],79%
same,Population Hoechst High Intensity Objects (%),[5],2% and 5%
same,Population Membrane Permeable-Phenotype (%),[5],0%
same,Population Mitochondria Different-Phenotype (%),[5],21% and 29%
same,Population Mitotic Cells (%),[5],74% and 72%
same,Population Normal (%),[5],97% and 94%
same,Population Pyknosed Nuclei (%),[5],10%
same,Population Tubulin-Different-Phenotype (%),[5],14% and 15%
same,Total Cell Count,[5],780 and 571
same,Population Apoptotic (%),[6],54% and 78%
same,Population Fragmented Nuclei (%),[6],8% and 9%
same,Population Healthy Nuclei (%),[6],71%
same,Population Hoechst High Intensity Objects (%),[6],8%
same,Population Membrane Permeable-Phenotype (%),[6],0%
same,Population Mitochondria Different-Phenotype (%),[6],53% and 71%
same,Population Mitotic Cells (%),[6],45% and 21%
same,Population Normal (%),[6],91%
same,Population Pyknosed Nuclei (%),[6],19%
same,Population Tubulin-Different-Phenotype (%),[6],25% and 40%
same,Total Cell Count,[6],467 and 227
